Assay results reported in ChEMBL document CHEMBL5537190, “Development of Potent and Selective Monoacylglycerol Lipase Inhibitors. SARs, Structural Analysis, and Biological Characterization” (J Med Chem, 2024).
Calls of active or inactive are those of the source. The calls are words filed in the database; no cut-off is given here.

How the values were obtained:
[1] = target: T1, Monoglyceride lipase (Mus musculus) (UniProt O35678); test: In-vivo inhibition of ip dosed mouse MAGL assessed as increase in 2-Ag level measured after 1 hr by LC-MS/MS analysis; format: functional, organism-based; conditions: dose 0.2-20 mg/kg
T1 sequence (whole entry): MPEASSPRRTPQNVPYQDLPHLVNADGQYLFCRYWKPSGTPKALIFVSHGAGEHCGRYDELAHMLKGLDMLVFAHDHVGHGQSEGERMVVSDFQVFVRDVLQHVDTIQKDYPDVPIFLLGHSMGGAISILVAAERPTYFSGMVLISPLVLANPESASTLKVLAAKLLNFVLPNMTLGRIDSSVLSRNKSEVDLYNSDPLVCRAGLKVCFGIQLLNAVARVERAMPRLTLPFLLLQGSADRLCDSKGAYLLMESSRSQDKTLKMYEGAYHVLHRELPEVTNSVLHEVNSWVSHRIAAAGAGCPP
Method in brief: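 Adult male mice dosed i.p. at 0.2, 1, 5 or 20 mg/kg (n = 3/group), vehicle DMSO or PEG/Tween (4:1). Killed at 1 h; brains halved and frozen. One half for 2-AG by LC-MS, the other for MAGL assay on homogenate. t-test against vehicle; two-way ANOVA with Bonferroni post-test.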

[2] = target: T2, Monoglyceride lipase (Rattus norvegicus) (UniProt Q8R431); test: Irreversible inhibition of rat MAGL expressed in human HeLa cells incubated for 60 mins; format: cell-based
T2 sequence (whole entry): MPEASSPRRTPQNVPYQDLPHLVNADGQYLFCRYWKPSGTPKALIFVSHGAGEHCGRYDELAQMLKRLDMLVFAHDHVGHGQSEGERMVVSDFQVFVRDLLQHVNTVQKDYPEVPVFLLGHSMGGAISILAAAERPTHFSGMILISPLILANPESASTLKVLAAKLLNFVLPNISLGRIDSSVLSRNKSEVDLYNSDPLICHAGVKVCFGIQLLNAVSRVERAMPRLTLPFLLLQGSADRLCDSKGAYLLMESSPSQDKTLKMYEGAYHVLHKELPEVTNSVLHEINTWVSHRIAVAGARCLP
Method in brief: (§1)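 Homogenates of HeLa cells overexpressing wild-type rat MAGL, in 50 mM Tris-HCl pH 8.0 with 0.5 mg/mL fatty-acid-free BSA, 37 °C; 2-OG substrate 10 µM final, oleic acid by LC/MS. Time course: preincubation for varied times, then 30 min with substrate. Dilution: enzyme concentrated 100-fold, preincubated 20 min with 10× IC50-equivalent compound or 1% DMSO, diluted 100-fold into substrate buffer, product followed over 60 min (n = 3).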

[3] = target: T1, Monoglyceride lipase (Mus musculus); test: In-vivo inhibition of mouse MAGL assessed as effect on AEA level in brain at 5 mg/kg, ip measured after 1 hr by LC-MS/MS analysis; format: functional, organism-based
Method in brief: (§2)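 Adult male mice received 5 mg/kg i.p. (n = 3/group), DMSO vehicle. Killed at 1 h. Half-brains used for lipid analysis by LC-MS; the other half homogenised for MAGL activity assay. Compared with vehicle by two-tailed t-test.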

[4] = target: Cannabinoid receptor 2 (Homo sapiens, UniProt P34972); test: Agonist activity at human CB2 receptor at 10 uM by TR-FRET assay; format: functional
[5] = target: T1, Monoglyceride lipase (Mus musculus); test: In-vivo inhibition of mouse MAGL assessed as effect on docosahexaenoic level in brain at 5 mg/kg, ip measured after 1 hr by LC-MS/MS analysis; format: functional, organism-based; method in brief: as §2
[6] = target: T1, Monoglyceride lipase (Mus musculus); test: In-vivo inhibition of mouse MAGL assessed as effect on palmitic level in brain at 5 mg/kg, ip measured after 1 hr by LC-MS/MS analysis; format: functional, organism-based; method in brief: as §2
[7] = target: T1, Monoglyceride lipase (Mus musculus); test: In-vivo inhibition of mouse MAGL assessed as decrease in arachidonic acid level in brain at 5 mg/kg, ip measured after 1 hr by LC-MS/MS analysis; format: functional, organism-based; method in brief: as §2
[8] = target: T1, Monoglyceride lipase (Mus musculus); test: In-vivo inhibition of MAGL activity in brain of mouse at 5 mg/kg, ip measured after 1 hrs by LC-MS analysis; format: functional, organism-based; method in brief: as §2
[9] = target: T3, Lysophosphatidylserine lipase ABHD12 (Mus musculus) (UniProt Q99LR1); test: Binding affinity to mouse brain ABHD12 at 0.1 to 1 uM incubated for 30 mins in presence of g MB064 by ABPP assay; format: tissue-based; conditions: dose 0.1-1 µM
T3 sequence (whole entry): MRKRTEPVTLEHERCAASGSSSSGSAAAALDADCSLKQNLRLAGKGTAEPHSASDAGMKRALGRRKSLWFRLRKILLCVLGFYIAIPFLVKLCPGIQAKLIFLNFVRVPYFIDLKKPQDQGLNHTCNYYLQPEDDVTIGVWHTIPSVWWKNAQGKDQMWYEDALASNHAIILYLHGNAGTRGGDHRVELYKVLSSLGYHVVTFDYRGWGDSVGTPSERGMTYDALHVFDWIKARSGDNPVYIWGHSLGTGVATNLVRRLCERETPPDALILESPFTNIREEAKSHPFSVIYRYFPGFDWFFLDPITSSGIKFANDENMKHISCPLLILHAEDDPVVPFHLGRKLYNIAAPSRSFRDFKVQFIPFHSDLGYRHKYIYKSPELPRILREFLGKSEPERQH
Method in brief: (§3)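 Male C57Bl/6J mouse brain (27 weeks) homogenised; membrane and cytosol fractions separated and diluted to 2.0 mg/mL. Samples incubated with compound (0.1 or 1 µM final) or 2.5% DMSO for 30 min at RT. Probes MB064 and FP-Bodipy (100 nM each) added for 10 min. SDS-PAGE with in-gel fluorescence; Coomassie staining as loading control.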

[10] = target: T1, Monoglyceride lipase (Mus musculus); test: In-vivo inhibition of mouse MAGL assessed as effect on OEA level in brain at 5 mg/kg, ip measured after 1 hr by LC-MS/MS analysis; format: functional, organism-based; method in brief: as §2
[11] = target: T4, Monoacylglycerol lipase ABHD6 (Mus musculus) (UniProt Q8R2Y0); test: Binding affinity to mouse brain ABHD6 at 0.1 to 1 uM incubated for 30 mins in presence of MB064 by ABPP assay; format: tissue-based; conditions: dose 0.1-1 µM; method in brief: as §3
T4 sequence (whole entry): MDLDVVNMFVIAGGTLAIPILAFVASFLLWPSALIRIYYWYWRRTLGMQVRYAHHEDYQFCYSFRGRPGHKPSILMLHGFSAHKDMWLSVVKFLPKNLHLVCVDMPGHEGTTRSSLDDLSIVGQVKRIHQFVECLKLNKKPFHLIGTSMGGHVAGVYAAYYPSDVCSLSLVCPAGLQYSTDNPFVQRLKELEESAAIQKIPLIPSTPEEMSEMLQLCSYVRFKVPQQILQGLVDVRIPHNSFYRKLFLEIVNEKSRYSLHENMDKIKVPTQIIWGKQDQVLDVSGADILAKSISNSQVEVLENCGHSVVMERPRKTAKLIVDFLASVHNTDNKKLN

[12] = target: T1, Monoglyceride lipase (Mus musculus); test: In-vivo inhibition of mouse MAGL assessed as effect on PEA level in brain at 5 mg/kg, ip measured after 1 hr by LC-MS/MS analysis; format: functional, organism-based; method in brief: as §2
[13] = target: T2, Monoglyceride lipase (Rattus norvegicus); test: Inhibition of wild type rat MAGL expressed in human HeLa cells; format: cell-based; conditions: time 10.0 min, TDE = time-dependent effect; method in brief: as §1
[14] = target: Cannabinoid receptor 1 (Homo sapiens) (UniProt P21554); test: Agonist activity at CB1 receptor (unknown origin) at 10 uM; format: functional
[15] = target: Acyl-protein thioesterase 2 (Mus musculus) (UniProt Q9WTL7); test: Binding affinity to mouse brain LYPLA2 at 0.1 to 1 uM incubated for 30 mins in presence of MB064 by ABPP assay; format: tissue-based; conditions: dose 0.1-1 µM; method in brief: as §3
[16] = target: T1, Monoglyceride lipase (Mus musculus); test: In-vivo inhibition of mouse MAGL assessed as effect on oleic level in brain at 5 mg/kg, ip measured after 1 hr by LC-MS/MS analysis; format: functional, organism-based; method in brief: as §2
[17] = target: Kappa-type opioid receptor (Homo sapiens) (UniProt P41145); test: Agonist activity at human KOP at 10 uM relative to control; format: functional; conditions: filed as agonist
[18] = target: T1, Monoglyceride lipase (Mus musculus); test: In-vivo inhibition of mouse MAGL assessed as fold increase in 2-AG content in brain at 5 mg/kg, ip measured after 1 hr by LC-MS/MS analysis; format: functional, organism-based; method in brief: as §2
[19] = target: T1, Monoglyceride lipase (Mus musculus); test: In-vivo inhibition of mouse MAGL assessed as effect on stearic level in brain at 5 mg/kg, ip measured after 1 hr by LC-MS/MS analysis; format: functional, organism-based; method in brief: as §2

Chain of Acyl-protein thioesterase 2 (Mus musculus) (Q9WTL7 whole entry): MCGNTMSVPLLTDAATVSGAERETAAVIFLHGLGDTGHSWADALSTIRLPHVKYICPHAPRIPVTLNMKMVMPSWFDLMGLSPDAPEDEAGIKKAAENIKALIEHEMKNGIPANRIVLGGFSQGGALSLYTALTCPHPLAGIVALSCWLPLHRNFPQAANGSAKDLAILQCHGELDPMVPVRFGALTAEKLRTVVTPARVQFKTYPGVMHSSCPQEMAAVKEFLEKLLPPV
Chain of Kappa-type opioid receptor (Homo sapiens) (P41145 whole entry): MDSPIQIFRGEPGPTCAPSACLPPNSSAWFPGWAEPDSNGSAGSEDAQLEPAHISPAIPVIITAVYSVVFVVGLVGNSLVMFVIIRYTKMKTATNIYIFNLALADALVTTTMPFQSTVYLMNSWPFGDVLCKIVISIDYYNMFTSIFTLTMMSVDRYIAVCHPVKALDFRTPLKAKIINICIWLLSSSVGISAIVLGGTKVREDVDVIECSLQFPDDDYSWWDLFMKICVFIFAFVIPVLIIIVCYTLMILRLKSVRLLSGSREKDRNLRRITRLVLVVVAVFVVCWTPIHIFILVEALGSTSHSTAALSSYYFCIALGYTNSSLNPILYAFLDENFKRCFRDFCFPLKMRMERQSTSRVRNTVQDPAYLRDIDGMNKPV
Chain of Cannabinoid receptor 2 (P34972 whole entry): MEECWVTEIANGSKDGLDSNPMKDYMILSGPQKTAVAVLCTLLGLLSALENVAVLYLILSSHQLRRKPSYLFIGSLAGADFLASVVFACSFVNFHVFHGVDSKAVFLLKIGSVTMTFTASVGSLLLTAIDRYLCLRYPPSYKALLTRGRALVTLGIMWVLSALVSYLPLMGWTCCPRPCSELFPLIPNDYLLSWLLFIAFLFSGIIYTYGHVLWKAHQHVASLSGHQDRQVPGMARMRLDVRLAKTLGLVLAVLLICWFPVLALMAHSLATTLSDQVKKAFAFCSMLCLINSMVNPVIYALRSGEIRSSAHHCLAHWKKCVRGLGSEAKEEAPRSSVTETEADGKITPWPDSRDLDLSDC
Chain of Cannabinoid receptor 1 (Homo sapiens) (P21554 whole entry): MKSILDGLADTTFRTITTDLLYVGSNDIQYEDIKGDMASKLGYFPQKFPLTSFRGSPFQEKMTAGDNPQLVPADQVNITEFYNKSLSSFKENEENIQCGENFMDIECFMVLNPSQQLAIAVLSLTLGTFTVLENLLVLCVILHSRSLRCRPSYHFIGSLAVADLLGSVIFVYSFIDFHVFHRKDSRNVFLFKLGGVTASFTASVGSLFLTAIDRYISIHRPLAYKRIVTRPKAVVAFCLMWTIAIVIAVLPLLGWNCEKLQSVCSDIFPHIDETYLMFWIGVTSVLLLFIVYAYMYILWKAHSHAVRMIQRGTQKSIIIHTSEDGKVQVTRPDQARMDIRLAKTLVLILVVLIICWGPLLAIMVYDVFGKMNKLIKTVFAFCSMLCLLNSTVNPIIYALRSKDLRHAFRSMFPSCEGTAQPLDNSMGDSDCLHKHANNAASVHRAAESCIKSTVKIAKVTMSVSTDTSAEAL

O=C(Oc1ccc([N+](=O)[O-])cc1)N1CCC(C(O)(c2ccc3c(c2)OCO3)c2ccc3c(c2)OCO3)CC1
inhibition [1]: Dose-Dependent Effect

O=C1[C@H](c2ccc(F)cc2)[C@@H](c2ccc3c(c2)OCO3)N1C1CCN(C(=O)n2nnc3ccccc32)CC1 (racemic)
inhibition [2]: Active
inhibition [3]: Dose-Dependent Effect
Activity [4]: inactive
inhibition [5]: Active
inhibition [6]: Active
inhibition [7]: Active
inhibition [8]: 50%
Activity [9]: Active
inhibition [10]: Dose-Dependent Effect
Activity [11]: Active
inhibition [1]: Dose-Dependent Effect
inhibition [12]: Dose-Dependent Effect
inhibition [13]: Tde
Activity [14]: inactive
Activity [15]: Active
inhibition [16]: Active
Activity [17]: 73%
fold change (FC) [18]: > 40
inhibition [19]: Active

O=C1[C@H](c2ccc(F)cc2)[C@@H](c2ccc3c(c2)OCO3)N1C1CCN(C(=O)n2nnc3ccccc32)CC1
Activity [9]: Active
Activity [11]: Active
Activity [15]: Active
